Measured values from ChEMBL document CHEMBL5678802, “Small-molecule p21-activated kinase inhibitor PF-3758309 is a potent inhibitor of oncogenic signaling and tumor growth” (Proc Natl Acad Sci U S A, 2010).
Activity calls are given as the source filed them. The calls are words filed in the database; no cut-off is given here.

Legend:
[1] = system: NCI-H1651; assay: Antiproliferative activity against human NCI-H1651 cells assessed as inhibition of cell proliferation incubated for 3 days by CellTiter-Glo Luminescent Cell Viability Assay; assay type: functional, cell-based; details: NCI-H1651, 72 h
How it was run: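 Cancer cell lines seeded in 384-well plates on day 1; compound added on day 2 and left for 3 days. On day 5 all medium was aspirated, and viable cells were quantified by CellTiter-Glo luminescence, which measures cellular ATP. Dose-dependent effects on proliferation were determined.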

[2] = system: NCI-H647; assay: Antiproliferative activity against human NCI-H647 cells assessed as inhibition of cell proliferation incubated for 3 days by CellTiter-Glo Luminescent Cell Viability Assay; assay type: functional, cell-based; details: NCI-H647, 72 h
How it was run: (§1)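 Cells of each line were plated in 384-well plates on day 1 and exposed to compound from day 2 for 3 days. On day 5 all medium was aspirated. Viable cell number was read by CellTiter-Glo luminescence, which quantifies cellular ATP.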

[3] = Antiproliferative activity against human PL45 cells assessed as inhibition of cell proliferation incubated for 3 days by CellTiter-Glo Luminescent Cell Viability Assay; assay type: functional, cell-based; details: PL45, 72 h; how it was run: as §1
[4] = target: T1, Serine/threonine-protein kinase D1 (Homo sapiens, UniProt Q15139); assay: Inhibition of human PKCmu assessed as inhibition constant in presence of ATP
T1 sequence (Q15139 whole entry): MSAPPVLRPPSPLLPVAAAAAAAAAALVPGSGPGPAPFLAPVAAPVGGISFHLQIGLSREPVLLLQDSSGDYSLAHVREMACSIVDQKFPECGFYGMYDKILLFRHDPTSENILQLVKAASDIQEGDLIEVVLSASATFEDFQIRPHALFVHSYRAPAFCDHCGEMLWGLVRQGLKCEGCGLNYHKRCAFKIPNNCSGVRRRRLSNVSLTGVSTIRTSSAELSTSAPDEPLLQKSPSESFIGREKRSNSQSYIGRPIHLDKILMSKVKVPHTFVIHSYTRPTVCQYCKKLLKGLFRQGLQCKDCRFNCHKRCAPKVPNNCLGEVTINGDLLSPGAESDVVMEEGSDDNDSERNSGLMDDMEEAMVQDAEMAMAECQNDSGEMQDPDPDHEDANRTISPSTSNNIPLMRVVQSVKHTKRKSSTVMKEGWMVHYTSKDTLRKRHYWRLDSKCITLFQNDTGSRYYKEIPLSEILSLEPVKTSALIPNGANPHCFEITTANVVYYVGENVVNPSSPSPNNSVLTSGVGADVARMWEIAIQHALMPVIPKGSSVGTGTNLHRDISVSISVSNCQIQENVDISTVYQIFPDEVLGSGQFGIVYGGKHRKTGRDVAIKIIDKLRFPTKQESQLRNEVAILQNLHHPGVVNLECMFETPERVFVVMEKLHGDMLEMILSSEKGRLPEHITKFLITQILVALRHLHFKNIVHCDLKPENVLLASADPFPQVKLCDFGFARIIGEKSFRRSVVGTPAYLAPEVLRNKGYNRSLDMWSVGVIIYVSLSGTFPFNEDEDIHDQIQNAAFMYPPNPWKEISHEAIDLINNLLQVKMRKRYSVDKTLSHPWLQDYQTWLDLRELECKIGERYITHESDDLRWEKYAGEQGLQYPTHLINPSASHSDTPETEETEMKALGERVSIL

[5] = target: T1, Serine/threonine-protein kinase D1; assay: Inhibition of human PKCmu in presence of ATP
[6] = system: HCT-116; assay: Antitumor activity against human HCT-116 cells xenografted in nude mouse assessed as reduction in STAT6 phosphorylation at Y641 residue at 15 to 150 mg/kg/day administered via pump for 18 hrs by Reverse-Phase protein array analysis; assay type: functional, organism-based; details: dose 15-150 mg/kg/day

IC50 [1]: 20 nM
IC50 [2]: 36 nM
Ki [4]: 21 nM
IC50 [5]: 21 nM
Structure (SMILES): Cc1nc(Nc2n[nH]c3c2CN(C(=O)N[C@H](CN(C)C)c2ccccc2)C3(C)C)c2sccc2n1 [PF-03758309]
IC50 [3]: 53 nM
Activity [6]: Active
